Columns and labels:
[1] = Thermodynamic solubility of the compound in FaSSGF at 100 mg/ml at pH 1.6 measured after 4 hrs; settings: pH 1.6, 4 h
[2] = target: Trypsin (Homo sapiens, UniProt P07477+P07478+P35030); test: Inhibition of human trypsin preincubated for 5 mins followed by substrate addition by fluorometer analysis; type: protein assay
Procedure, shortened: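 Human proteases, typically purified from plasma, preincubated with compound for 5 min. A protease-specific fluorogenic substrate was then added and cleavage followed kinetically on a fluorometer. IC50 from a four-parameter logistic fit to the normalized rate of fluorescence increase.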

[3] = target: Cytochrome P450 2C8 (Homo sapiens, UniProt P10632); test: Inhibition of CYP2C8 in human liver microsomes assessed as reduction in 6 alpha-hydroxypaclitaxel metabolite formation incubated for 30 mins in presence of NADPH by LC-MS/MS analysis; type: ADME, Microsome
Chain of Cytochrome P450 2C8 (P10632 whole entry): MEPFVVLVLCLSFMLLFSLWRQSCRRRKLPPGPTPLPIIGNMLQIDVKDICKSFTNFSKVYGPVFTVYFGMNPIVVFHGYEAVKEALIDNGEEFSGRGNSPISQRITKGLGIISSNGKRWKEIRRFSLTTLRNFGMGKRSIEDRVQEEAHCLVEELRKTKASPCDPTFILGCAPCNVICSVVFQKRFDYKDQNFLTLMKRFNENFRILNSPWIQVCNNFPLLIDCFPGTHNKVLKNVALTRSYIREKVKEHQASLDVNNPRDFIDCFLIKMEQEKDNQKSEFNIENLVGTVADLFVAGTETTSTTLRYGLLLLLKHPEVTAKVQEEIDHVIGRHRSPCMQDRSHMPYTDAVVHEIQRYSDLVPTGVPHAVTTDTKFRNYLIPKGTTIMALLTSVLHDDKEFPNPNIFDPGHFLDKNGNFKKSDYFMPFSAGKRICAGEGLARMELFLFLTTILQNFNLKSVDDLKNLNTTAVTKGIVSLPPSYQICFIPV

[4] = Clearance in Sprague-Dawley rat assessed as liver blood flow at 1 mg/kg, iv measured upto 24 hrs by LC-MS analysis; type: ADME, organism-based; settings: in vivo
Procedure, shortened: (§1)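 Male Sprague-Dawley rats, two per route, single dose. IV: 1 mg/kg given as 1 mL/kg of a nominal 1 mg/mL formulation in vehicle. PO: 10 mg/kg given as 5 mL/kg of a 2 mg/mL formulation. PK parameters from noncompartmental analysis. Clearance expressed relative to rat liver blood flow of 80 mL/min/kg.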

[5] = target: T1, Cytochrome P450 1A2 (Homo sapiens, UniProt P05177); test: Inhibition of CYP1A2 in human liver microsomes assessed as reduction in acetaminophen metabolite formation incubated for 30 mins in presence of NADPH by LC-MS/MS analysis; type: ADME, Microsome
T1 sequence (P05177 whole entry): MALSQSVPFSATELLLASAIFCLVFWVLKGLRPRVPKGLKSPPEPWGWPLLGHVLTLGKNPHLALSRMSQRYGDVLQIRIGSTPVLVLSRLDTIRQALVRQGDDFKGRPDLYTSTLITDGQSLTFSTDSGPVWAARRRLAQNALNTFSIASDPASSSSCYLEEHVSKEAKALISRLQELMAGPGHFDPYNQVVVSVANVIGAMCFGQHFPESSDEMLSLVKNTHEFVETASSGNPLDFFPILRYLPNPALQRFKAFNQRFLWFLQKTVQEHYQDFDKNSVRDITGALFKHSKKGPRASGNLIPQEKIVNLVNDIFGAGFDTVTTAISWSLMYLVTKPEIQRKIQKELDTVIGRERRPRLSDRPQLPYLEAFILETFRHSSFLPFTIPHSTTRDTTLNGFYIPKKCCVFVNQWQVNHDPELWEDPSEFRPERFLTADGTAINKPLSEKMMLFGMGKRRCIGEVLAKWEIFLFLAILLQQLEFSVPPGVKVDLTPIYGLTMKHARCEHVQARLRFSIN

[6] = target: Cytochrome P450 3A4 (Homo sapiens, UniProt P08684); test: Inhibition of CYP3A4 in human liver microsomes assessed as reduction in 6beta-hydroxymidazolam metabolite formation using midazolam as substrate incubated for 30 mins in presence of NADPH by LC-MS/MS analysis; type: ADME, Microsome
Chain of Cytochrome P450 3A4 (P08684 whole entry): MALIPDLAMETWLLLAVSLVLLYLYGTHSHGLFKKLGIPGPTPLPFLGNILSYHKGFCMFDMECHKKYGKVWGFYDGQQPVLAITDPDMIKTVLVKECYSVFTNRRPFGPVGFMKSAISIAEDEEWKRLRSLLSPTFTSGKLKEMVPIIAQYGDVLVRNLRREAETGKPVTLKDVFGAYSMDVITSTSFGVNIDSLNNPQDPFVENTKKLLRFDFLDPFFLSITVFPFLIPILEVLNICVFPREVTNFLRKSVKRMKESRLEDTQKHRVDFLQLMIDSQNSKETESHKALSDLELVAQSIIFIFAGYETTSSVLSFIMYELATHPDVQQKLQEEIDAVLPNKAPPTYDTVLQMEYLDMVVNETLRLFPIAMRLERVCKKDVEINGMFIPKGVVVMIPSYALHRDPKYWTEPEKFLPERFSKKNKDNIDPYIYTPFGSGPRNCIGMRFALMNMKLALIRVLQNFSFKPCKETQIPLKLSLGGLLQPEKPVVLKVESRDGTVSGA

[7] = Clearance in Beagle dog blood at 1 mg/kg, iv measured upto 24 hrs by LC-MS analysis; type: ADME, organism-based, Canis lupus familiaris; settings: whole blood
[8] = target: Cytochrome P450 2C19 (Homo sapiens, UniProt P33261); test: Inhibition of CYP2C19 in human liver microsomes assessed as reduction in 4-hydroxymephenytoin metabolite formation incubated for 30 mins in presence of NADPH by LC-MS/MS analysis; type: ADME, Microsome
Chain of Cytochrome P450 2C19 (P33261 whole entry): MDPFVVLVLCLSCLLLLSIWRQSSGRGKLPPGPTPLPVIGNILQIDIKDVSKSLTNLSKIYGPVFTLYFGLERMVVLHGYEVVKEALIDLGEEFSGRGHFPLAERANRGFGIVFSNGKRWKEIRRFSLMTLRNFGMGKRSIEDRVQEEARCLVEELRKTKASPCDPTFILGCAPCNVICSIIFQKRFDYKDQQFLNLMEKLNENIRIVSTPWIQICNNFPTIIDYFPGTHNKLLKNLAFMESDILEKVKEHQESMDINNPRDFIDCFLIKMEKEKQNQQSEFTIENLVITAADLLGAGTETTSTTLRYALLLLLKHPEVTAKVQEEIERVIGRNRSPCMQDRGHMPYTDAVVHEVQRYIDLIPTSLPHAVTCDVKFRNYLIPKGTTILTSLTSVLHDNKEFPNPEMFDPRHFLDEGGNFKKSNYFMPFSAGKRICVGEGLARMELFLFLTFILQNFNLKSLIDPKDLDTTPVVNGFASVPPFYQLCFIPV

[9] = Half life in Sprague-Dawley rat at 10 mg/kg, po and 1 mg/kg, iv measured upto 24 hrs by LC-MS analysis; type: ADME, organism-based; settings: in vivo
Procedure, shortened: as §1

[10] = Half life in Beagle dog at 1 mg/kg, po and 1 mg/kg, iv measured upto 24 hrs by LC-MS analysis; type: ADME, organism-based, Canis lupus familiaris; settings: in vivo
[11] = target: Tissue-type plasminogen activator (Homo sapiens, UniProt P00750); test: Inhibition of human tissue plasminogen activator preincubated for 5 mins followed by substrate addition by fluorometer analysis
Chain of Tissue-type plasminogen activator (P00750 whole entry): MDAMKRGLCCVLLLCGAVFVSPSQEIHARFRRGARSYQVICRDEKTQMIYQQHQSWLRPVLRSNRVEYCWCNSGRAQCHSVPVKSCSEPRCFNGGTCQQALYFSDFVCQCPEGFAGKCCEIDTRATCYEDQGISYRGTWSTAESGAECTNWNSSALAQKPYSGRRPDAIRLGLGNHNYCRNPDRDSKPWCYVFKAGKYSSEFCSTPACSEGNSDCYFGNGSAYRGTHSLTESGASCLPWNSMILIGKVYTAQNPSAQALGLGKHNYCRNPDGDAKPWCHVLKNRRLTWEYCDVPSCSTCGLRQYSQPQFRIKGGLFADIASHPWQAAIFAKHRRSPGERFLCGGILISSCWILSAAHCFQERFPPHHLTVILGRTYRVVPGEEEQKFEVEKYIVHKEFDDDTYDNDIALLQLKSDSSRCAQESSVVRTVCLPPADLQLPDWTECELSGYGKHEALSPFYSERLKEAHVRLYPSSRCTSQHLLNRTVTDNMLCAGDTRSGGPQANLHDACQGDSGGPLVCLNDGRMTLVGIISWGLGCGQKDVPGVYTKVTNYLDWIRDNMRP
Procedure, shortened: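 Each protease (commercial, typically purified from human plasma) was preincubated with inhibitor for 5 min, then a fluorogenic substrate specific to that enzyme was added. Cleavage was followed kinetically by fluorometry. IC50 came from a four-parameter logistic fit to the normalized rate of fluorescence increase.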

**Q.** For `COCc1nn(Cc2ccc(Cn3ccccc3=O)cc2)cc1C(=O)NCc1nccc(OC)c1F` [SEBETRALSTAT], which Therm_solubility [1] is on record?
**A.** 11 mg/mL

**Q.** What about the IC50 [2] of the same molecule?
**A.** > 40 µM

**Q.** What about the IC50 [3] of the same molecule?
**A.** > 25 µM

**Q.** What about the LBF [4] of the same molecule?
**A.** 26%

**Q.** And the IC50 [5]?
**A.** > 25 µM

**Q.** And the IC50 [6]?
**A.** > 25 µM

**Q.** And the clearance [7]?
**A.** 10.9 mL/min/kg

**Q.** What about the IC50 [8] of the same molecule?
**A.** > 25 µM

**Q.** What about the t1/2 [9] of the same molecule?
**A.** 1 h

**Q.** And the t1/2 [10]?
**A.** 1 h

**Q.** What about the IC50 [11] of the same molecule?
**A.** > 10 µM

Reference: ChEMBL document CHEMBL5108074 (J Med Chem, 2022)
